A1 apoptosis 2 = A1 inhibition read as caspase activation; MEF A1-2A-BIM cells, caspase-Glo luminescence, 3 h; percent of clofoctol response, DMSO zero; caspase activation, % (no concentration beside the values); 24,000 tested, under 10 active; AID 2465; in the data active = caspase activation above about 5.9%
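System: mouse embryonic fibroblasts co-expressing A1 and BIM (A1-2A-BIM), primed for A1 dependence; amount: 2500 cells/well; doses: 50 nL pinned compound; schedule: cells settled overnight, compound exposure 3 h at 37 °C, 5% CO2; detection: Caspase-Glo 3/7 luminescence, 1 h at room temperature; read-out: Caspase-3/7 activation, seen as rise in luminescence signal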
INS-1E ATP HTS = INS-1E beta cell protection from cytokine death | INS-1E cytokine-induced death, ATP luminescence, 48 h; normalised: neutral wells 0, positive control 100 | protection from cytokine-induced ATP loss, % at 10 µM | 0.1% of 20,000 active;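 active = mean replicate protection from cytokine-induced ATP loss at least 50% and at least 75% of replicates each reaching 50%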
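Material: INS-1E rat cells; Quantity: 8000 cells/well; Buffer or medium: phenol-red-free RPMI with 5% fetal bovine serum; Probe or stimulus: cytokine cocktail of IFN-γ, TNF-α and IL-1β; Compound dosing: single test concentration per compound, delivered by pin transfer; Incubation: 48 h co-treatment, 10 min post-lysis read; Signal: CellTiter-Glo luminescence.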
T cruzi intra = blocks T. cruzi growth inside host cells | activity score (inhibition), % at 5.01 µM | 4.9% of 22,000 active | intracellular Trypanosoma cruzi in host cells, plate reader; in the data active = activity score above about 55%;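 note: parasites and compound incubated about four days before reading; 0% = median of neutral control wells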
Numbers without * were called inactive; ? = inconclusive; . = no result given. Many of the other results were omitted from the sample, so hits are more common in it than they were.

SMILES | A1 apoptosis 2 | INS-1E ATP HTS | T cruzi intra
C[C@@H]1CN([C@H](C)CO)C(=O)Cc2cc(NC(=O)C3CCCCC3)ccc2O[C@@H]1CN(C)Cc1ccc(Cl)c(Cl)c1 | . | -78 | 57*
C[C@@H]1CN([C@@H](C)CO)C(=O)c2cccc(NC(=O)C3CCCCC3)c2O[C@@H]1CN(C)Cc1ccc(C(=O)Nc2ccccc2N)cc1 | . | 47 | 61*
C[C@@H]1CN([C@H](C)CO)C(=O)c2cccc(NC(=O)c3nc4ccccc4s3)c2O[C@@H]1CN(C)S(=O)(=O)c1ccc(Cl)cc1 | 0 | -19 | 43
C[C@@H]1CN([C@H](C)CO)C(=O)Cc2cc(NC(=O)Nc3ccc(F)cc3)ccc2O[C@H]1CN(C)Cc1ccc(Cl)c(Cl)c1 | 1 | -51 | 62*
C[C@H]1CN([C@@H](C)CO)C(=O)c2cccc(NC(=O)c3ccncc3)c2O[C@H]1CN(C)Cc1ccccc1 | . | 3 | 81*
O=C(CCCCCCC(=O)N/N=C/c1ccccn1)NO | 1 | . | .
C[C@@H]1CN([C@H](C)CO)C(=O)c2cc(NS(=O)(=O)c3ccc(F)cc3)ccc2O[C@H]1CN(C)Cc1ccc(Cl)c(Cl)c1 | . | -11 | 7
C[C@H]1CN([C@@H](C)CO)C(=O)c2cccc(NS(=O)(=O)c3ccccc3)c2O[C@H]1CN(C)S(=O)(=O)c1ccccc1 | -1 | 11 | 3
COc1ccc(/C=N/NC(=O)c2cccc(C(=O)NO)c2)cc1OC | . | 5 | -3
COc1cc(/C=C/C=N/NC(=O)c2cccc(C(=O)NO)c2)ccc1O | 0 | -2 | -22
O=C(N/N=C/c1cc(Br)c(O)c(Br)c1)c1ccccn1 | . | 7 | -13
CC(C)NC(=O)Nc1cccc2c1O[C@@H](CN(C)Cc1ccc(-c3ccccc3)cc1)[C@@H](C)CN([C@H](C)CO)C2=O | 1 | -30 | 12
O=C(CCCCC(=O)N/N=C/c1ccc(-c2cccc(Cl)c2)o1)NO | . | 149* | 19
[N-]=[N+]=Nc1ccc(NC(=O)c2ccccc2)cc1 | -6 | . | .
C/C=C\C=C/C1OC(O)(C(CC)C(=O)NC/C=C\C=C(\C)C(OC)C(C)C2OC(\C=C/C=C\C=C(\C)C(=O)c3c(O)cc[nH]c3=O)C(O)C2O)C(O)C(O)C1(C)C (stereo not given) | 0 | . | .
COC(=O)CCCCCCC(=O)N/N=C/c1cc2c(cc1Br)OCO2 | -1 | 22 | 1
Cc1noc(C)c1NC(=O)N(C)C[C@H]1Oc2ccc(NC(=O)Nc3ccccc3)cc2CC(=O)N([C@@H](C)CO)C[C@H]1C | 0 | 2 | -18
C[C@H]1CN([C@@H](C)CO)C(=O)c2cc(NC(=O)Nc3ccc(C(F)(F)F)cc3)ccc2O[C@H]1CN(C)Cc1ccc(Oc2ccccc2)cc1 | . | -41 | 80*
COc1cccc(OC)c1/C=N/NC(=O)CCCCCC(=O)NO | -1 | . | .
C[C@@H]1CN([C@@H](C)CO)C(=O)c2cccc(NC(=O)Nc3ccc(C(F)(F)F)cc3)c2O[C@@H]1CN(C)CC1CCCCC1 | -1 | -64 | 78*
C[C@@H]1CN([C@@H](C)CO)C(=O)c2cccc(NC(=O)Nc3ccc4c(c3)OCO4)c2O[C@@H]1CN(C)C(=O)Nc1ccc(C(F)(F)F)cc1 | 1 | 4 | -28
C[C@H]1CN([C@@H](C)CO)C(=O)Cc2cc(NC(=O)Cc3ccccc3)ccc2O[C@@H]1CN(C)Cc1ccc(Oc2ccccc2)cc1 | . | -30 | 63*
C[C@@H]1CCCCO[C@@H](CN(C)Cc2ccc(Cl)c(Cl)c2)[C@H](C)CN([C@H](C)CO)C(=O)c2cc(NC(=O)Cc3ccccc3)ccc2O1 | 0 | . | .
C[C@@H]1CN([C@H](C)CO)C(=O)Cc2cc(NS(=O)(=O)c3ccc(Cl)cc3)ccc2O[C@H]1CN(C)Cc1ccc(Oc2ccccc2)cc1 | . | -11 | 64*
C[C@H](CO)N1C[C@H](C)[C@H](CN(C)Cc2ccncc2)Oc2ccc(NC(=O)Nc3ccc(C(F)(F)F)cc3)cc2CC1=O | -1 | -19 | 61*
SMILES | A1 apoptosis 2 | INS-1E ATP HTS | T cruzi intra
C[C@@H]1CN([C@H](C)CO)C(=O)Cc2cc(NS(=O)(=O)c3ccc(F)cc3)ccc2O[C@@H]1CN(C)Cc1ccc(C(F)(F)F)cc1 | . | -48 | 60*
O=C(NO)c1cccc(C(=O)N/N=C/c2ccc3c(c2)OCCO3)c1 | . | 0 | -14
O=C(NO)c1cccc(C(=O)N/N=C/c2cccc(Oc3ccccc3)c2)c1 | -4 | -6 | -25
C[C@@H]1CN([C@H](C)CO)C(=O)c2cccc(NC(=O)c3nc4ccccc4s3)c2O[C@@H]1CN(C)Cc1ccc(C(F)(F)F)cc1 | . | -63 | 69
CCCC(O)C#Cc1cnc2c(c1)C(=O)N([C@H](C)CO)C[C@H](C)[C@H](CN(C)S(=O)(=O)c1cccc(OC)c1)O2 (stereo not given in full) | . | . | 14
COC(=O)CCCCCCC(=O)N/N=C/[C@H](O)[C@@H](O)[C@H](O)[C@H](O)CO[C@H]1O[C@H](CO)[C@H](O)[C@H](O)[C@H]1O | 1 | -7 | -12
C[C@@H]1CN([C@H](C)CO)C(=O)Cc2cc(NC(=O)Nc3cccc4ccccc34)ccc2O[C@H]1CN(C)Cc1ccccc1 | . | -7 | 79*
C[C@H]1CN([C@@H](C)CO)C(=O)Cc2cc(NC(=O)Cc3cn(C)c4ccccc34)ccc2O[C@@H]1CN(C)Cc1ccc(Oc2ccccc2)cc1 | . | -15 | 51
COC(=O)CCCCCCC(=O)N/N=C/c1ccc2c(c1)Cc1ccccc1-2 | 0 | -2 | 26
O=C(N/N=C/c1ccc(O)c(O)c1O)c1ccccn1 | -11 | 21 | 51
O=C(NO)c1cccc(C(=O)N/N=C/c2cc3ccccc3n2S(=O)(=O)c2ccccc2)c1 | . | -4 | -23
O=C(NO)c1cccc(C(=O)N/N=C/c2cccc3ccccc23)c1 | 1 | 17 | -20
COc1ccc(S(=O)(=O)N[C@@H]2CCCN(Cc3cccc(OCCO)c3)C2)cc1 | 0 | . | .
C[C@H](CO)N1C[C@H](C)[C@H](CN(C)Cc2ccc(F)cc2)Oc2ncc(C#Cc3ccccc3)cc2C1=O | 1 | . | .
C[C@H](CO)N1C[C@H](C)[C@@H](CN(C)Cc2ccccc2)Oc2c(NS(C)(=O)=O)cccc2C1=O | 0 | 2 | 59*
C[C@@H]1CN([C@H](C)CO)C(=O)c2cccc(NC(=O)CCCCCC(=O)Nc3ccccc3N)c2O[C@@H]1CN(C)S(=O)(=O)c1ccc(Cl)cc1 | -1 | 1 | ?
C[C@H](CO)N1C[C@H](C)[C@H](CN(C)CC2CCCCC2)Oc2c(NC(=O)CCCCCC(=O)Nc3ccccc3N)cccc2C1=O | -1 | 6 | 39
